{"data": "Published values pooled from the literature", "MAPK14": "Mitogen-activated protein kinase 14 (MAPK14, Homo sapiens, UniProt Q16539)", "MAPK14 T106M": "Mitogen-activated protein kinase 14 (MAPK14, Homo sapiens, UniProt Q16539, T106M)", "note": "Each line is one published result; the experiments were not run side by side."}
{"SMILES": "Cc1cc(-n2nc(Cc3cc(F)cc(C(F)(F)F)c3)nc2C)ccc1C(N)=O", "target": "MAPK14", "effect on": "cell-free assay", "method": "competition with immobilised ligand", "tested at": "1 µM", "quantity": "remaining binding", "result": "95%"}
{"SMILES": "CC(C)c1ccc(NC(=O)c2cccs2)c(-c2nc3ccccc3[nH]c2=O)c1", "target": "MAPK14", "effect on": "enzyme activity", "mode": "inhibitor", "tested at": "1 µM", "quantity": "activity vs control", "result": "102%"}
{"SMILES": "CSc1cccnc1N1CCN(Cc2nc3ccccc3[nH]2)CC1", "target": "MAPK14", "effect on": "cell-free assay", "method": "competition with immobilised ligand", "tested at": "1 µM", "quantity": "remaining binding", "result": "100%"}
{"SMILES": "N#Cc1c(NC(=O)c2cccc3ccccc23)sc2c1CCCC2", "target": "MAPK14", "effect on": "cell-free assay", "tested at": "0.5 µM", "quantity": "remaining signal", "result": "98.1%"}
{"SMILES": "Cc1ccc(NC(=O)c2ccc(C)c(C(F)(F)F)c2)cc1C#Cc1nn(C2CCC(O)CC2)c2ncnc(N)c12 (stereo not shown)", "target": "MAPK14", "effect on": "cell-free assay", "tested at": "10 µM", "quantity": "remaining signal", "result": "3%"}
{"SMILES": "O=C(N[C@H]1CCCCC/C=C\\C2C[C@@]2(C(=O)O)NC(=O)[C@@H]2C[C@@H](Oc3ccncc3)CN2C1=O)OC1CCCC1 (stereo partly shown)", "target": "MAPK14", "effect on": "binding", "method": "competition with immobilised ligand", "tested at": "1 µM", "quantity": "remaining binding", "result": "94%"}
{"SMILES": "Cc1cc(NC(=O)c2cccc3cc(-c4cccc5[nH]nc(N)c45)ccc23)ccc1F", "target": "MAPK14 T106M", "effect on": "enzyme activity", "mode": "inhibitor", "tested at": "0.1 µM", "quantity": "activity vs control", "result": "96%"}
{"SMILES": "Cc1ccc(C(=O)Nc2ccc(CN3CCN(C)CC3)c(C(F)(F)F)c2)cc1C#Cc1cnc2cccnn12", "target": "MAPK14", "effect on": "enzyme activity", "mode": "inhibitor", "tested at": "23.5 nM", "quantity": "remaining activity", "result": "29%"}
{"SMILES": "CCN(CC)CCNC(=O)c1c(C)[nH]c(/C=C2\\C(=O)Nc3ccc(F)cc32)c1C", "target": "MAPK14 T106M", "effect on": "enzyme activity", "mode": "inhibitor", "tested at": "0.3 µM", "quantity": "inhibition", "result": "5%"}
{"SMILES": "COc1ccc2c(c1)O[C@@H](c1ccc(OC)c(OC)c1)C[C@H]2NC(=O)C1(c2ccc3c(c2)OC(F)(F)O3)CC1", "target": "MAPK14", "effect on": "cell-free assay", "method": "competition with immobilised ligand", "tested at": "1 µM", "quantity": "remaining binding", "result": "99%"}
{"SMILES": "Cc1ccc(Nc2nccc(N(C)c3ccc4c(C)n(C)nc4c3)n2)cc1S(N)(=O)=O", "target": "MAPK14", "effect on": "enzyme activity", "mode": "inhibitor", "tested at": "0.3 µM", "quantity": "inhibition", "result": "6%"}
{"SMILES": "O=C(NCCCC1CCCCC1)c1ccc(CNC(=O)c2cnn(-c3ccccc3)c2C(F)(F)F)cc1", "target": "MAPK14", "effect on": "cell-free assay", "method": "competition with immobilised ligand", "tested at": "0.1 µM", "quantity": "remaining binding", "result": "100%"}
{"SMILES": "Nc1nc(NC2CCCCC2)sc1C(=O)c1ccccc1", "target": "MAPK14", "effect on": "enzyme activity", "mode": "inhibitor", "tested at": "10 µM", "quantity": "remaining activity", "result": "24%"}
{"SMILES": "CN(C)C1CCN(CC#Cc2nn(C3CCCC3)c3nc(NCc4ccccc4)ncc23)C1 (stereo not shown)", "target": "MAPK14", "effect on": "enzyme activity", "mode": "inhibitor", "method": "FRET", "tested at": "0.1 µM", "quantity": "inhibition", "result": "8%"}
{"SMILES": "CN([C@@H]1CCc2c(CC(=O)O)c3cc(S(C)(=O)=O)ccc3n2C1)S(=O)(=O)c1ccc(F)cc1", "target": "MAPK14", "effect on": "cell-free assay", "method": "competition with immobilised ligand", "tested at": "1 µM", "quantity": "remaining binding", "result": "100%"}
{"SMILES": "COc1cc(Nc2cnc(C#N)c(O[C@H](C)CN(C)C)n2)ncc1-c1cnn(C)c1", "target": "MAPK14", "effect on": "enzyme activity", "mode": "inhibitor", "method": "radiometric", "tested at": "10 µM", "quantity": "remaining activity", "result": "85%"}
{"SMILES": "c1ccc(CNc2nc(N3CCOc4ccccc43)nc3c2CCCC3)cc1", "target": "MAPK14", "effect on": "target engagement in cells", "mode": "inhibitor", "method": "chemoproteomics", "tested at": "20 mM", "quantity": "inhibition", "result": "6.3%"}
{"SMILES": "Cc1noc([C@H]2C[C@@H](c3ccc(C(F)(F)F)cc3)CN(C(=O)N3CCS(=O)(=O)C3)C2)n1", "target": "MAPK14", "effect on": "cell-free assay", "method": "competition with immobilised ligand", "tested at": "1 µM", "quantity": "remaining binding", "result": "79%"}
{"SMILES": "Oc1ccc(-c2nc(-c3ccncc3)c(-c3ccc(F)cc3)[nH]2)cc1", "target": "MAPK14", "effect on": "cell-free assay", "tested at": "0.5 µM", "quantity": "remaining signal", "result": "7.42%"}
{"SMILES": "Cn1c(=O)n(-c2ccc(C(C)(C)C#N)cc2)c2c3cc(-c4cnc5ccccc5c4)ccc3ncc21", "target": "MAPK14", "effect on": "enzyme activity", "mode": "inhibitor", "tested at": "10 µM", "quantity": "remaining activity", "result": "111%"}
{"SMILES": "O=C1Nc2ccc(Cl)cc2C1=Cc1cc(Cl)c(O)c(Cl)c1", "target": "MAPK14", "effect on": "cell-free assay", "tested at": "0.5 µM", "quantity": "remaining signal", "result": "74.6%"}
{"SMILES": "Nc1nc(Nc2ccccc2)sc1C(=O)c1c(F)cccc1F", "target": "MAPK14", "effect on": "enzyme activity", "mode": "inhibitor", "tested at": "10 µM", "quantity": "remaining activity", "result": "8%"}
{"SMILES": "CC(C)(C)c1nc(-c2cccc(NS(=O)(=O)c3c(F)cccc3F)c2F)c(-c2ccnc(N)n2)s1", "target": "MAPK14", "effect on": "enzyme activity", "mode": "inhibitor", "method": "radiometric", "tested at": "1 µM", "quantity": "remaining activity", "result": "111%"}
{"SMILES": "N#CCCc1ccc2c(c1)-c1[nH]c3ccc([N+](=O)[O-])cc3c1CC(=O)N2", "target": "MAPK14", "effect on": "cell-free assay", "tested at": "0.5 µM", "quantity": "remaining signal", "result": "91.8%"}
{"SMILES": "CNC(=O)c1cc(Oc2ccc(NC(=O)Nc3ccc(Cl)c(C(F)(F)F)c3)cc2)ccn1", "target": "MAPK14", "effect on": "enzyme activity", "mode": "inhibitor", "tested at": "10 µM", "quantity": "inhibition", "result": "84%"}
{"SMILES": "Cc1sc(C(=O)NC2COC2)cc1-n1cc(NC(=O)Nc2c(F)cccc2Cl)cn1", "target": "MAPK14", "effect on": "enzyme activity", "mode": "inhibitor", "tested at": "10 µM", "quantity": "remaining activity", "result": "93.2%"}
{"SMILES": "Cc1c(C(=O)O)cc(-c2ccc(C3CCNCC3)cc2)c2ccc(-c3ccc(C(F)(F)F)cc3)cc12", "target": "MAPK14", "effect on": "binding", "method": "competition with immobilised ligand", "tested at": "1 µM", "quantity": "remaining binding", "result": "100%"}
{"SMILES": "Cc1cnc(NC2CCOCC2)nc1-n1cnc(C(=O)NC(CN)c2cc(F)cc(Cl)c2)c1 (stereo not shown)", "target": "MAPK14 T106M", "effect on": "enzyme activity", "mode": "inhibitor", "method": "radiometric", "tested at": "1 µM", "quantity": "remaining activity", "result": "55%"}
